Results: PMC10499415 (Clinical and Translational Science, 2023)
Like-named read-outs stand apart in the source and are kept apart here.

Legend:
[1] = cited from earlier work
[2] = design: AUC0–t / AUC0–inf: unit not given beside the values; details: cited from earlier work
clinical = details: human, in vivo, po, 20 mg, T max
[3] = healthy male adults; cited from earlier work
[4] = Phase I hepatic impairment study: safety and tolerability; format: in vivo, human
Summary of the method: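 Adults with chronic, stable hepatic impairment graded by Child-Pugh score (mild 5–6, moderate 7–9, severe 10–15), plus healthy controls matched on age, BMI and sex. All received a single oral 20 mg dose of test compound with ~240 mL water after an overnight fast of ≥10 h. Inpatient from day −1 to day 4, with repeated clinical and laboratory safety evaluations through day 4. AEs were queried by contact ~14 days post-dose.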

[5] = for AUC0–24 GMR (90% CI) / AUC0–inf GMR (90% CI) / C max GMR (90% CI): GMR = 100 × (test/reference); for increase in AUC0–inf compared with matched controls / increase in C max compared with matched controls: single oral 20 mg
cytochrome P450 (CYP450) = details: in vitro; cited from earlier work
[6] = design: unit not given beside the values; details: subjects who received futibatinib alone; cited from earlier work
[7] = cited from earlier work; remark: listed apart in the source
[8] = healthy subjects, fasted conditions
[9] = hepatic impairment groups vs overall healthy control group, range over groups
[10] = mild HI vs matched healthy control
[11] = mild HI vs overall healthy control cohort
[12] = moderate HI vs matched healthy control
[13] = moderate HI vs overall healthy control cohort
[14] = severe HI vs matched healthy control
[15] = severe HI vs overall healthy control cohort

In the case of C=CC(=O)N1CC[C@H](n2nc(C#Cc3cc(OC)cc(OC)c3)c3c(N)ncnc32)C1 [futibatinib, Futibatinib], the “impact of futibatinib on the PKs of CYP3A substrates” value [1] is listed as “no impact”, the futibatinib exposure increase ([1]; co‐administered with itraconazole) is listed as 40%–50% and the futibatinib exposure decrease ([1]; co‐administered with rifampin) is listed as 50%–60%. The “median T max” value ([2]; fed conditions) was 4.0 h, the “bioavailability lower under fed versus fasted conditions” value ([2]; fed versus fasted) was 11.2% and the “AUC0–inf” value [2, 8] was 625.7. For the same compound, the “AUC0–t” value [2, 8] was 617.8, the Tmax (clinical) was 1.75 h and the “total amount of unchanged futibatinib in urine and feces” value [3] was “negligible”. For the same compound, the laboratory results ([4]; all cohorts) was “No unexpected findings or remarkable trends”, the “study discontinuations due to TEAEs” value ([4]; all cohorts) was “no study discontinuations” and the “total TEAEs reported (all grade 1)” value ([4]; all cohorts, 38 participants) was “four”. The “participants reporting TEAEs” value ([4]; moderate hepatic impairment cohort) was “No participants”, the “participants reporting TEAEs” value ([4]; severe hepatic impairment cohort) was “No participants” and the tolerability ([4]; single oral 20 mg, all groups) was “well‐tolerated”. The “geometric mean C max greater than in corresponding matched healthy control group” value ([5]; across the hepatic impairment groups) was 10%–43%, the “geometric mean AUC greater than in corresponding matched healthy control group” value ([5]; across the hepatic impairment groups, AUC0–24, AUC0–t, AUC0–inf) was 17%–21% and the “mean percentage of AUC0–inf extrapolated” value ([5]; all groups) was under 2%. The “GMRs for AUC” value [5, 9] was 85.9% to 122.5%, the “GMRs for C max” value [5, 9] was 113.5% to 117.9% and the “AUC0–24 GMR (90% CI)” value [5, 10] was 121.19 (74.27–197.74) %. The “AUC0–inf GMR (90% CI)” value [5, 10] was 120.79 (73.89–197.47) %, the “C max GMR (90% CI)” value [5, 10] was 142.53 (103.42–196.44) % and the “AUC0–24 GMR (90% CI)” value [5, 11] was 85.92 (54.94–134.38) %. For the same compound, the “AUC0–inf GMR (90% CI)” value [5, 11] was 85.66 (54.70–134.15) %, the “C max GMR (90% CI)” value [5, 11] was 113.52 (82.50–156.21) % and the “increase in futibatinib exposure versus healthy matched controls” value ([5]; mild hepatic impairment) was 21%–43%. The “increase in AUC0–inf compared with matched controls” value (“increase in AUC0–inf” below) ([5]; mild hepatic impairment) was 21%, the “increase in C max compared with matched controls” value (from here on “increase in C max”) ([5]; mild hepatic impairment) was 43% and the “AUC0–24 GMR (90% CI)” value [5, 12] was 119.62 (54.08–264.61) %. The “AUC0–inf GMR (90% CI)” value [5, 12] was 119.61 (53.90–265.45) %, the “C max GMR (90% CI)” value [5, 12] was 114.85 (75.38–175.00) % and the “AUC0–24 GMR (90% CI)” value [5, 13] was 122.20 (64.51–231.48) %. The “AUC0–inf GMR (90% CI)” value [5, 13] was 122.49 (64.50–232.63) %, the “C max GMR (90% CI)” value [5, 13] was 117.90 (82.04–169.44) % and the “increase in futibatinib exposure versus healthy matched controls” value ([5]; moderate hepatic impairment) was 15%–20%. For the same compound, the “increase in AUC0–inf” value ([5]; moderate hepatic impairment) was 20%, the “increase in C max” value ([5]; moderate hepatic impairment) was 15% and the “AUC0–24 GMR (90% CI)” value [5, 14] was 116.91 (57.52–237.60) %. The “AUC0–inf GMR (90% CI)” value [5, 14] was 118.23 (57.79–241.87) %, the “C max GMR (90% CI)” value [5, 14] was 109.64 (66.62–180.44) % and the “AUC0–24 GMR (90% CI)” value [5, 15] was 117.62 (67.44–205.13) %. For the same compound, the “AUC0–inf GMR (90% CI)” value [5, 15] was 118.57 (67.46–208.38) %, the “C max GMR (90% CI)” value [5, 15] was 117.78 (87.42–158.68) % and the “increase in AUC0–inf” value ([5]; severe hepatic impairment) was 18%. The “increase in C max” value ([5]; severe hepatic impairment) was 10%, the “increase in futibatinib exposure versus healthy matched controls” value ([5]; severe mild hepatic impairment (so in the source)) was 10%–18% and the “contribution of CYP450–related metabolism to the overall metabolism” value (cytochrome P450 (CYP450)) was ~ 50%. For the same compound, the “AUC0–inf” value [6] was 941, the “AUC0–t” value [6] was 934.0 and the accumulation ([7]; after repeat once daily doses) was “no accumulation”. The “mean half‐life” value ([7]; patients with cancer and healthy subjects) was ~ 3 h and the “dose proportionality of exposure” value ([7]; up to 80 mg) was “Dose‐proportional exposure increases”.
